Screens: PubChem BioAssay, Sanford-Burnham Center for Chemical Genomics
SENP6 block: blocks the human protease SENP6; inhibition, % at 10 µM; hit rate 1.8% among 330,000; Q9GZR1; AID 2599; Recombinant SENP6 catalytic domain, aminoluciferin luminescence;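 active means inhibition above about 50% at the single tested dose, limit read from the data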;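 further: plate controls were DMSO wells with enzyme for no effect and DMSO wells lacking enzyme for full effect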
SENP7 inh: SENP7 protease inhibition; Q9BQF6; recombinant SENP7, Z-RLRGG-aminoluciferin luminescence, 40 min; inhibition, % at 5 µM; hit rate 1.5% among 330,000; AID 434973;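 active means inhibition above about 50% at the single test dose, limit read from the data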;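 further: plate controls were DMSO with enzyme for no effect and no enzyme buffer wells for full effect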
Target sequence (Q9BQF6 706-1050 limits assumed): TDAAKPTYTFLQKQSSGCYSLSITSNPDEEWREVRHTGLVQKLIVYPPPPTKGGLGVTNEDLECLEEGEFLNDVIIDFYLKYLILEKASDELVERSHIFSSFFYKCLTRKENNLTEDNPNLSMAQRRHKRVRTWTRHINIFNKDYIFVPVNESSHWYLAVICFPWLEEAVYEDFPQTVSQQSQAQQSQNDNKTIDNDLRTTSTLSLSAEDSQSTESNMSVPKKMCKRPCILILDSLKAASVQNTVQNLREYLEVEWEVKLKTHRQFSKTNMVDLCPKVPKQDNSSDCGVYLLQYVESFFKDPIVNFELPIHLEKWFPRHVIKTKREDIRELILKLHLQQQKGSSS
SENP8 block-1: inhibitors of human SENP8 protease. purified SENP8, Z-RLRGG-aminoluciferin cleavage, luminescence. hit rate 1.2% among 330,000. inhibition, % at 10 µM. Q96LD8; in the data active means inhibition above about 50%
Target sequence (Q96LD8 whole entry, looked up): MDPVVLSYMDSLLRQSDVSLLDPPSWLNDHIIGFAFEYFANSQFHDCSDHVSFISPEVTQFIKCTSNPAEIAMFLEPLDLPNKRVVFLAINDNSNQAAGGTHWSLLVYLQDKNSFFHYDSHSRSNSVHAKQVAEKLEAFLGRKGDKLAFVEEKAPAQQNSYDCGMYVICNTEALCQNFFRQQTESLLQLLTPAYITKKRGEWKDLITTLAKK
SENP1 inh: inhibitors of human SENP1 SUMO protease catalytic domain | Q9P0U3 | recombinant SENP1 catalytic domain, CyPet-SUMO1-YPet FRET cleavage | inhibition, % at 10 µM | hit rate 0.21% among 360,000 | AID 624204;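 active means inhibition at least 30% at 10 µM, raw YFP signal under a set limit, fluorescence ratio 0.5 to 1.5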;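 further: 0% = enzyme with DMSO and 100% = no enzyme wells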
Target sequence (Q9P0U3 419-644 limits assumed): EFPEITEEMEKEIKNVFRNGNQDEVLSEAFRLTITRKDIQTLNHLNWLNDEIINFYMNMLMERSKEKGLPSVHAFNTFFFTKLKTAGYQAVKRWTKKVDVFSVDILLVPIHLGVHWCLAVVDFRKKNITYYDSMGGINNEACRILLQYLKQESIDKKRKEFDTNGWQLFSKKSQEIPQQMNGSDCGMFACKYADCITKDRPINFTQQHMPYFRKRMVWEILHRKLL
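Material – human SENP1 catalytic domain · Input – SENP1 enzyme, 20 pM final · Compound dosing – single concentration of 10 µM compound, 0.5% DMSO final · Timing – enzyme reaction for 50 min at room temperature, dark · Measured by – FRET fluorescence in CFP and YFP emission channels · Control set – no-enzyme wells low, DMSO-plus-enzyme wells high control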
CendR NRP1 mod: alters CendR peptide binding to human NRP-1; O14786; FAM-RPARPAR peptide binding to NRP-1, fluorescence polarization; inhibition, % at 25 µM; hit rate 0.85% among 360,000;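 active means inhibition or corrected inhibition above about 18%, plus a signal ratio from 0.5 to 1.5, limit read from the data, passing the limit was not always enough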
SENP8 block-2: blocks human SENP8 cleavage of Nedd8 substrate; Q96LD8; recombinant SENP8, Nedd8 substrate fluorescence; inhibition, % at 20 µM; hit rate 0.64% among 360,000; AID 602440; in the data active means inhibition mostly above about 40%, no sharp cut-off; inactive means mostly below about 27%
SENP8 conf: human SENP8 inhibition, confirmed. shares compounds with SENP7 inh. Recombinant SENP8, Z-RLRGG-aminoluciferin luminescence, 60 min. inhibition, % at 12.5 µM. hit rate 40% among 6,200;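 active means mean inhibition across replicates above about 50%, limit read from the data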
SENP6 conf: human SENP6 inhibition, confirmed; shares compounds with SENP7 inh; AID 488915; inhibition, % at 12.5 µM; recombinant SENP6, Z-RLRGG-aminoluciferin luminescence; hit rate 58% among 6,200
SENP7 conf: confirmation of human SENP7 protease inhibitors. shares compounds with SENP7 inh. recombinant SENP7, Z-RLRGG-aminoluciferin luminescence, 40 min. inhibition, % at 12.5 µM. hit rate 69% among 6,200
Casp3 select: selectivity test for SENP inhibitors: human caspase-3 inhibition | shares compounds with SENP7 inh | purified caspase-3, Z-DEVD-aminoluciferin luminescence, 60 min | inhibition, % at 12.5 µM | hit rate 60% among 6,200 | AID 488918;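 active means mean inhibition above about 50%, limit read from the data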;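 further: plate controls were enzyme with DMSO for no effect and wells without caspase-3 for full effect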
Luc interf: luminescence interference (SENP counter-screen). shares compounds with SENP7 inh. Pre-incubated SENP8/Z-RLRGG-aminoluciferin, luciferase luminescence interference. inhibition, % at 12.5 µM. hit rate 39% among 6,200;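 active means mean inhibition above about 50% when retested at one dose, limit read from the data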;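 further: plate controls were DMSO wells with completed reaction for no effect and substrate without enzyme for full effect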
Numbers without * were called inactive; nt = not tested or not shown. Hits are enriched below; roughly 3.3% of the tested compounds scored in any of these assays.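 How the source made its calls, unless noted: active means mean inhibition above about 50% in the one-dose retest (limit read from the data); inactive means the rest.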

SMILES | SENP6 block | SENP7 inh | SENP8 block-1 | SENP1 inh | CendR NRP1 mod | SENP8 block-2 | SENP8 conf | SENP6 conf | SENP7 conf | Casp3 select | Luc interf
O=C1CN(C(=O)c2ccc(Cl)c(S(=O)(=O)N3CCc4ccccc43)c2)c2ccccc2N1 | 60.6* | 6.8 | 3.6 | -2.5 | -3.1 | 8.8 | -5.5 | -8.1 | -7.6 | -4.1 | -3.9
CC(C)(C)OC(=O)C[C@@H]1C/C=C\C[C@H](CC(=O)N[C@H](CO)Cc2ccccc2)C(=O)N2CCC[C@H]2COC1=O | -10.9 | 12.5 | 0.2 | 4.1 | -4.2 | 8.6 | nt | nt | nt | nt | nt
O=C1CCCC(O)=C1N=Nc1ccc(C(=O)O)cc1 | -4.8 | -13.3 | 2.9 | 3.7 | -5.3 | 25.9 | nt | nt | nt | nt | nt
Nc1ncnc2c1ncn2[C@@H]1O[C@H](C(=O)N[C@H]2c3ccccc3C[C@H]2OC=O)[C@@H](O)[C@H]1O | nt | nt | nt | -0.5 | 8.9 | 5.5 | nt | nt | nt | nt | nt
Cc1sc2nc(-c3ccco3)oc(=O)c2c1C | -17.1 | 4.6 | -39.1 | -23.5 | -20.3 | -89.8 | nt | nt | nt | nt | nt
COc1cc(OC)cc(C(=O)Nc2ccc(NC(=O)c3ccco3)c(C)c2)c1 | 97.9* | 96.0* | 93.6* | -1.6 | -18.5 | 2.6 | 4.5 | 95.3* | 100.8* | 95.9* | 85.9*
CCCCN1C(=O)C(CC(=O)NC2CCCCC2)CC(C(=O)N2CCCCCC2)=C1C (configuration not stated) | nt | nt | nt | -0.5 | -19.5 | 15.7 | nt | nt | nt | nt | nt
Cc1noc(C)c1S(=O)(=O)NC(=O)C1(C)CCN1C(=O)c1ccccc1CCc1ccccc1 (configuration not stated) | nt | nt | nt | -0.4 | -0.9 | 22.7 | nt | nt | nt | nt | nt
Cc1cc(/C=C2\SC(=O)N(C)C2=O)c(C)n1-c1ccc(O)cc1 | 60.7* | -0.5 | 15.7 | -27.7 | -11.3 | -92.6 | 74.4* | 71.8* | 83.5* | 30.5 | 68.9*
O=[N+]([O-])c1cc(NCCO)c(N2CCCCCC2)c2nonc12 | 56.0* | 12.3 | 44.2 | -28.3 | 7.7 | 15.5 | -2.1 | 2.1 | -2.5 | -3.0 | -2.9
Cc1ccc(S(=O)(=O)N(C)C[C@@H]2OCc3cn(nn3)CCCC(=O)N([C@@H](C)CO)C[C@H]2C)cc1 | nt | nt | nt | 0.9 | -4.3 | 7.3 | nt | nt | nt | nt | nt
COC(=O)C[C@H]1CC[C@H](NC(=O)c2ccc(F)cc2)[C@@H](CO)O1 | nt | nt | nt | 3.1 | 7.9 | 11.8 | nt | nt | nt | nt | nt
CC(C)(C)NC(=O)N1CCn2cccc2C1c1ccccc1F (configuration not stated) | -23.6 | 96.5* | 3.6 | -5.3 | 14.8 | -1.0 | 1.4 | 7.9 | 7.6 | 8.0 | 6.3
COc1ccc(-c2cc3ccc(O)cc3oc2=O)cc1OC | 98.8* | 99.6* | 94.9* | -22.5 | 1.7 | -382.5 | 99.3* | 100.3* | 103.1* | 98.9* | 96.0*
O=C(Nc1ccc(Br)cn1)c1cccc(C(=O)Nc2ccc(Br)cn2)c1 | 4.6 | -11.8 | -7.5 | 2.7 | 0.3 | 10.0 | nt | nt | nt | nt | nt
O=C(C(c1ccccc1)C(O)c1ccccc1)N1CCOCC1 (configuration not stated) | nt | nt | nt | 1.8 | 4.0 | -0.6 | nt | nt | nt | nt | nt
O=C(Nc1cccc(-c2nn[nH]n2)c1)c1ccc(Cl)s1 | 50.8* | 15.8 | 22.4 | -2.0 | 1.8 | 1.9 | 42.0 | 36.5 | 72.4* | 35.1 | 58.3*
CC(C)Oc1ccc(C(=O)Nc2nc3ccccc3[nH]2)cc1 | 96.7* | 100.3* | 96.7* | -1.3 | 9.3 | -0.3 | 91.0* | 98.8* | 103.3* | 98.4* | 68.2*
O=C1CC(N2CCN(Cc3ccc4c(c3)OCO4)CC2)C(=O)N1c1ccccc1 (configuration not stated) | -1.9 | 62.5* | 5.1 | 1.7 | -4.8 | 17.8 | 6.1 | 7.8 | -7.8 | -2.6 | 0.1
O=C(Nc1ccc2c(c1)OCO2)OCc1ccccc1 | -22.5 | 60.0* | 38.3 | 0.6 | -0.2 | 15.2 | 52.4* | 50.6* | 82.1* | 52.9* | 33.6
C[C@H]1CN([C@@H](C)CO)S(=O)(=O)c2ccc(Br)cc2O[C@H]1CN(C)C(=O)CCN1CCCCC1 | nt | nt | nt | -2.7 | 4.4 | 4.3 | nt | nt | nt | nt | nt
O=C(Nc1ccc(Nc2ccccc2)cc1)c1ccc(Cl)cc1Cl | -14.0 | -0.2 | 0.0 | 1.1 | 5.9 | 17.7 | nt | nt | nt | nt | nt
Cc1cccc(NC(=O)CNC(=O)[C@H]2O[C@@H](n3ccc(N)nc3=O)[C@H](O)[C@@H]2O)c1C | nt | nt | nt | -2.5 | 5.7 | 13.9 | nt | nt | nt | nt | nt
CC(=O)NN1C(=O)/C(=C\c2ccccc2)SC1=S | -6.2 | 5.9 | -4.2 | 4.4 | -1.4 | 27.7 | nt | nt | nt | nt | nt
c1ccc(-c2ccc3sccc3n2)cc1 | 82.9* | 84.9* | 75.2* | 1.9 | 27.4* | 15.5 | 36.3 | 78.2* | 94.5* | 79.4* | 56.6*
SMILES | SENP6 block | SENP7 inh | SENP8 block-1 | SENP1 inh | CendR NRP1 mod | SENP8 block-2 | SENP8 conf | SENP6 conf | SENP7 conf | Casp3 select | Luc interf
Nc1ccc(/C=C/c2ccc3ncccc3c2)cc1 | 59.5* | 73.8* | 52.5* | -22.1 | -4.0 | -273.4 | 45.8 | 57.3* | 79.5* | 49.0 | 10.6
O=C(O)c1ccc(/C=N/Nc2ccc(Cl)nn2)cc1 | 71.7* | 75.5* | 64.9* | 1.4 | 2.9 | 17.4 | 18.7 | 25.6 | 20.4 | 81.4* | 10.0
Oc1cccc2c(NC(=S)Nc3ccc(SC(F)F)cc3)cccc12 | 85.1* | 29.9 | 52.8* | -29.9 | 5.5 | -185.4 | 24.2 | 19.6 | -0.4 | 4.2 | 10.0
CC(=O)Nc1ccc(-c2ccnc3c2CC(C)(C(=O)Nc2cccc(C(C)=O)c2)O3)cc1 (configuration not stated) | nt | nt | nt | -0.6 | -0.1 | 9.0 | nt | nt | nt | nt | nt
c1cncc(-c2nc3cc4ccccc4cc3[nH]2)c1 | 89.8* | 0.9 | 89.2* | -13.6 | -6.9 | -262.6 | 86.7* | 89.3* | 100.1* | 88.5* | 61.7*
O=C(Nc1ccc(Br)c(Cl)c1)c1ccco1 | 84.0* | 70.3* | 45.6 | 0.8 | -4.1 | 17.2 | 61.0* | 58.2* | 84.4* | 40.9 | 68.7*
CCc1ccc(C(=O)c2cc3ccc(O)cc3oc2=O)cc1 | 59.7* | 7.2 | 47.8 | -28.1 | 5.5 | -199.2 | 66.1* | 61.8* | 84.2* | 71.2* | 65.8*
CCOc1ccc(NC(=O)c2c(N)n(C)c(=O)[nH]c2=O)cc1 | 58.5* | 47.6 | 20.2 | 0.4 | -5.4 | 22.9 | 15.0 | 11.7 | 23.0 | 26.7 | 1.7
CC(=O)Nc1nc2c(F)cccc2s1 | -4.4 | -0.1 | 3.3 | 0.8 | -10.5 | -1.9 | nt | nt | nt | nt | nt
Oc1c(N=Nc2ccccc2)sc2ccccc12 | 97.8* | 98.9* | 94.5* | -16.3 | -41.8 | 1.3 | 75.3* | 98.2* | 103.1* | 96.4* | 9.9
CCOC(=O)C1CCN(Cc2ccc(O)c(OC)c2)CC1 | 96.1* | 11.5 | 2.0 | 2.0 | -1.4 | 10.3 | 5.8 | -0.1 | -1.9 | -2.1 | -0.7
